HTR2A ag: mouse Htr2a agonists via beta-arrestin recruitment, primary screen, cell-based, luminescence; 5-hydroxytryptamine receptor 2A (Mus musculus), P35363; CHO-K1 mHTR2A beta-arrestin complementation; percent of 30 µM serotonin response; activation, % at 7.6 µM; 360,000 tested, 0.66% active; AID 624169, 2012;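 active means activation above a run cutoff, the mean activation of all tested compounds plus 3 SD, cut at about 14% in these data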;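 further: 0% = plate median of compound wells and 100% = 30 µM serotonin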
M1 PAM: human M1 muscarinic receptor positive allosteric modulators, primary screen, CHO-K1 cells, Fluo-8 calcium fluorescence, 1536-well; Muscarinic acetylcholine receptor M1 (Homo sapiens), P11229; CHO-K1 hM1, ACh EC20; 0% = ACh EC20, 100% = maximal ACh; activation, % at 3 µM; 360,000 tested, 0.088% active; AID 588819, 2011; in the data active means activation above about 19%, passing the limit was not always enough
TAAR1 agonist: human TAAR1 agonists, primary screen, Fluo-8 calcium fluorescence, CHO RD-HGA16 cells. activation, % at 3 µM. AID 624467, 2012. vehicle wells 0%, saturating PEA agonist 100%. 360,000 tested, 0.99% active;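 active means activation above the mean activation of all test compounds in the run plus 3 SD, cut at about 38% in these data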
Target sequence (Q96RJ0 whole entry, looked up): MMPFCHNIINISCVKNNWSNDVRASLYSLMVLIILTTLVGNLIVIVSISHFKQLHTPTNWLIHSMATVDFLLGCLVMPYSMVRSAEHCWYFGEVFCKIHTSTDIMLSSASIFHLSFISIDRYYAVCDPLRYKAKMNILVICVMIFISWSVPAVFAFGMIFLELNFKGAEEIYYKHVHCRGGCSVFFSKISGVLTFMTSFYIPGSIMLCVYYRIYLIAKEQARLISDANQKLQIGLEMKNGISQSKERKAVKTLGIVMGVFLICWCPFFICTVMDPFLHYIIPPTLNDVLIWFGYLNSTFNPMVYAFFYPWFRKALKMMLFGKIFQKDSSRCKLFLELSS
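Signal – calcium-sensitive Fluo-8 signal, excitation 470-495, emission 515-575 nm · System – RD-HGA16 (CHO) cells co-expressing Gα16 and hTAAR1 · Incubation – 17-24 h seeding, 75 min 37 °C dye, 30 min RT · Compound dosing – 3 µM single concentration · Repeats – no replicates (n 1)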
CHRM1 antagonist: human M1 muscarinic receptor antagonists, primary screen, CHO-K1 cells, Fluo-8 calcium fluorescence, 1536-well. inhibition, % at 3 µM. 360,000 tested, 1.3% active. Muscarinic acetylcholine receptor M1 (Homo sapiens), P11229. CHO-K1 hM1, ACh EC80 antagonist;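 active means percent inhibition above its own plate's cutoff, namely the mean of that plate's compound wells plus 3 SD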;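 further: peak over basal fluorescence ratio during 140 s after agonist addition; 0% = ACh EC80 plus DMSO and 100% = DMSO alone without agonist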
M1 ag: human M1 muscarinic receptor agonists, primary screen, Fluo-8 calcium fluorescence, CHO-K1 cells, HTS; activation, % at 3 µM; CHO-K1 hM1, agonist mode; 0% DMSO, 100% acetylcholine EC100; Muscarinic acetylcholine receptor M1 (Homo sapiens), P11229; 360,000 tested, 0.33% active;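 active means activation above the run's mean compound activation plus 3 SD, cut at about 16% in these data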;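 further: peak over basal fluorescence ratio within a 140 s kinetic read after compound addition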
TAAR1 antag: human TAAR1 antagonists, primary screen, Fluo-8 calcium fluorescence, CHO RD-HGA16 cells. 360,000 tested, 1.5% active. inhibition, % at 3 µM. Trace amine-associated receptor 1 (Homo sapiens), Q96RJ0. antagonist;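 active means inhibition above a per-plate cutoff, the mean inhibition of test compounds on that plate plus 3 SD, cut at about 49% in these data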;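 further: 0% = DMSO plus EC80 beta-PEA response and 100% = DMSO alone without agonist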
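System: CHO RD-HGA16 cells bearing hTAAR1. Reagent: EC80 β-phenethylamine stimulus. Schedule: seeding 17-24 h prior, 75-min 37 °C, 30-min RT dye loading. Signal: Fluo-8 intracellular calcium dye fluorescence, real-time kinetic reads. Read-out: % inhibition from peak post-agonist over basal fluorescence ratio. Benchmarks: vehicle wells and EC80 agonist wells. Replicates: n of 1.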
TAAR1 nonsel count: nonselective antagonists in TAAR1 counter-screen cells, counter-screen for hTAAR1 antagonist project, cell-based, fluorescence, calcium; inhibition, % at 3 µM; AID 651780, 2012; 2,400 tested, 77% active; counterscreen cell line, antagonist mode; shares compounds with TAAR1 antag; in the data active means inhibition above about 22%;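 further: CHO-Ga16 host cells stimulated with ATP at an EC80 level; 0% = agonist EC80 plus vehicle and 100% = vehicle without agonist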
TAAR1 ant conf: human TAAR1 antagonists, retest of hits, confirmation, cell-based, fluorescence; shares compounds with TAAR1 antag; TAAR1-expressing cells, fluorescence antagonist read-out; inhibition, % at 3 µM; 2,400 tested, 40% active; AID 651785, 2012; in the data active means inhibition above about 49%;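 further: CHO-Ga16 host cells challenged with agonist PEA near its EC80; 0% = agonist at EC80 plus vehicle and 100% = vehicle with no agonist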
Ga16 nonsel ag: calcium activation in Ga16-expressing cells, counter-screen for TAAR1 antagonist project, cell-based, fluorescence | shares compounds with TAAR1 antag | agonist counterscreen | activation, % at 3 µM | 2,400 tested, 18% active | AID 651953, 2012; in the data active means activation above about 12%;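 further: 0% = vehicle wells and 100% = saturating stimulus response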
TAAR1 ag count: TAAR1 activation by candidate antagonists – cell-based, fluorescence, counter-screen for TAAR1 antagonist project. shares compounds with TAAR1 antag. hTAAR1 cell line, agonist mode. activation, % at 3 µM. 2,400 tested, 2% active; in the data active means activation above about 37%;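 further: CHO cells stably expressing TAAR1 with calcium dye readout; 0% = DMSO vehicle and 100% = full agonist response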
Numbers without * were called inactive; nt = no result given. A selection: hits, their analogues and other compounds. The true share with any hit is near 3.9%.

SMILES | HTR2A ag | M1 PAM | TAAR1 agonist | CHRM1 antagonist | M1 ag | TAAR1 antag | TAAR1 nonsel count | TAAR1 ant conf | Ga16 nonsel ag | TAAR1 ag count
O=C(Nc1ccc([N+](=O)[O-])cc1NC(=O)c1ccccc1)c1ccccc1 | 3 | -3 | 6 | -7 | 1 | 57* | 32* | 43 | 7 | 7
CCN(CC(=O)NC1CC1)S(=O)(=O)c1ccccc1 | 3 | 6 | 1 | -6 | -1 | -20 | nt | nt | nt | nt
Cc1cccc(NC(=O)CCCCCN2C(=O)[C@@H]3Cc4ccccc4CN3C2=O)c1 | 5 | 12 | 2 | -15 | 0 | 24 | nt | nt | nt | nt
O=C(NCCS(=O)(=O)N1CCCCC1)c1ccc2c(c1)OCO2 | 0 | 14 | 0 | -27 | 1 | -4 | nt | nt | nt | nt
NS(=O)(=O)c1cccc(NC(=O)CSc2n[nH]c(-c3ccccc3Br)n2)c1 | -5 | -1 | 2 | 6 | -4 | 10 | nt | nt | nt | nt
CC(=O)c1cccc(NC(=O)COC(=O)[C@@H](NC(=O)OCc2ccccc2)C(C)C)c1 | 1 | -17 | 20 | 16 | 2 | 60* | 30* | 50* | 10 | 14
O=C(N/N=C/c1ccc(F)cc1)c1cccc(NC(=O)c2ccc(F)cc2)c1 | -6 | 1 | 25 | 6 | 3 | 69* | 38* | 66* | 13* | 19
COCCNC(=S)Nc1cc(OC)c(OC)cc1C#N | 0 | 2 | 8 | 2 | -2 | -27 | nt | nt | nt | nt
CCN(C[C@H]1N[C@@](Cc2ccccc2)(C(=O)OC)[C@H]2C(=O)N(C)C(=O)[C@@H]12)S(=O)(=O)c1ccc(C(F)(F)F)cc1 | -1 | -19 | 14 | 41* | 0 | 75* | 23* | 46 | 8 | 9
O=C(Nc1nccs1)c1cn(-c2ccccc2)nc1-c1ccccc1 | 0 | -21 | 7 | 31 | -3 | 72* | 12 | 38 | 3 | 2
COC(=O)Nc1sc2c(c1C(=O)NCc1ccco1)CCCC2 | 2 | 2 | -3 | -1 | -3 | 107* | 6 | -8 | 4 | 5
CCCc1cc(=O)[nH]c(SCc2cc(=O)oc3cc(C)c(C(C)C)cc23)n1 | -2 | 7 | -3 | 1 | -10 | 103* | 16 | 1 | 3 | 5
Cc1nn2c(C)c(C(=O)Nc3ccccc3)cnc2c1C#N | 5 | 3 | 13 | -32 | 1 | 53* | 20 | 35 | 9 | 8
CC(C)CCN1CCN(Cc2cccc(-n3cccn3)c2)CC1CCO (configuration not stated) | -6 | -2 | 4 | 0 | -7 | 0 | nt | nt | nt | nt
O=[N+]([O-])c1cc(-n2cccc2)ccc1N1CCOCC1 | -2 | -7 | 13 | 18 | -3 | 60* | 28* | 40 | 10 | 11
COc1ccc(-c2csc(N3CCN(c4cc(C)nc5ccccc45)CC3)n2)cc1OC | 0 | -9 | 7 | 25 | -4 | 60* | 27* | 43 | 6 | 7
O=c1[nH]c2nc(Br)[nH]c(=O)c2[nH]1 | -1 | 12 | 8 | -19 | 0 | 1 | nt | nt | nt | nt
COc1ccc(-n2nc(C(=O)Nc3ccc4c(c3)OCO4)c3ccccc3c2=O)cc1 | 1 | -7 | 17 | 6 | -4 | 9 | nt | nt | nt | nt
Fc1ccccc1CN1CCCCCCC1 | -1 | -5 | 3 | 5 | -12 | -7 | nt | nt | nt | nt
COc1ccc(NC(=O)c2oc3ccc(S(=O)(=O)N4CCC5(CC4)OCCO5)cc3c2C)cc1 | -4 | -22 | 22 | 34* | 3 | 56* | 40* | 56* | 14* | 15
COC(=O)CCNC(=O)CCc1ccc(S(=O)(=O)N2CCCCCC2)cc1 | 0 | 4 | 1 | 4 | -4 | 5 | nt | nt | nt | nt
COc1ccc(OC)c(/C=C/C(=O)NCCc2nc3ccccc3[nH]2)c1 | -2 | 3 | 3 | -6 | -4 | -15 | nt | nt | nt | nt
CCCCCCCCCCCCN1[C@@H](CC(C)=O)c2cc(F)ccc2S1(=O)=O | -1 | 7 | 4 | -3 | -4 | 5 | nt | nt | nt | nt

Assay outcomes (PubChem)
